Among the data in ChEMBL document CHEMBL2150916, “Dual inhibition of γ-oryzanol on cellular melanogenesis: inhibition of tyrosinase activity and reduction of melanogenic gene expression by a protein kinase A-dependent mechanism” (J Nat Prod, 2012) are Activity and inhibition values, retold here.

Active and inactive are the calls of the source. The rule behind the calls is not given here.

The nature of data set [1]: Cytotoxicity against mouse B16-F1 cells. It is filed as cell-based. The gist of the method:
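MTT assay on B16F1 murine melanoma cells tested over 300−0.03 μM. Cells grown in DMEM with 10% FBS and 1% penicillin/streptomycin at 37 °C, 5% CO2.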

Data set [2] has as its target T1, Tyrosinase (Agaricus bisporus) (UniProt O42713).
T1 sequence (whole entry): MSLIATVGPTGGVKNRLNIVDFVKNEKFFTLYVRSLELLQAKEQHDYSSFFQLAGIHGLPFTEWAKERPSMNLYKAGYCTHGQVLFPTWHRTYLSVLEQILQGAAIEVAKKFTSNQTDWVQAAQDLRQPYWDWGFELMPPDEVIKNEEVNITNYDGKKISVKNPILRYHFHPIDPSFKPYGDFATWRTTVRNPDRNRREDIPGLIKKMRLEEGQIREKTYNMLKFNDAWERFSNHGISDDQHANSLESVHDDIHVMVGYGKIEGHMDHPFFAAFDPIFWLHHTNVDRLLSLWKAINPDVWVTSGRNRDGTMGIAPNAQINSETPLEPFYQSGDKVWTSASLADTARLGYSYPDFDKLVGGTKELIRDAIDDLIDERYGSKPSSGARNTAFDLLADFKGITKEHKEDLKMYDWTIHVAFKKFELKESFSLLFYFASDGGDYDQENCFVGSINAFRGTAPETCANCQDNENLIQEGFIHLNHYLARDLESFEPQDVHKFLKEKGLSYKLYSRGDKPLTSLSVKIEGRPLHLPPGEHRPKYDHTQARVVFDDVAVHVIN
The data set is described as follows: Inhibition of mushroom tyrosinase after 20 mins. The gist of the method: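 Mushroom tyrosinase in 0.1 M phosphate buffer with 0.03% (w/v) tyrosine as substrate, incubated 37 °C for 20 min. OD read at 492 nm; inhibition % = (1 − sample/control OD492) × 100. Arbutin positive control.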

Data set [3] relates to B16-F1. As to the kind of experiment: Inhibition of melanin synthesis in mouse B16-F1 cells after 72 hrs by spectrophotometric analysis. It is filed as functional, cell-based. The gist of the method:
(§1)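 B16F1 cells treated 72 h (3 or 30 μM). After lysis and centrifugation at 12000g, pellets dissolved in 1 N NaOH at 60 °C for 1 h. Absorbance read at 400 nm against a synthetic melanin standard, normalized to Bradford protein. Arbutin positive control. Means ± SE of three independent experiments.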

The test system of data set [4] is B16/F1. As to the kind of experiment: Inhibition of PKA in mouse B16-F1 cells assessed as decrease of MITF promoter- dependent lymphoid enhancer factor mRNA expression at 3 uM after 72 hrs by […]. Format: cell-based. The gist of the method: (§2)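 Two-color oligonucleotide microarray on Mouse OneArray chips, comparing untreated and treated (3 μM) B16F1 cells labelled with Cy3/Cy5-dUTP. RNA extracted with RNAiso Plus and further purified. Arrays scanned and probe-level expression values computed.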

Data set [5] relates to B16-F1. The data set is described as follows: Inhibition of melanin synthesis in mouse B16-F1 cells at 3 uM after 72 hrs by spectrophotometric analysis relative to control. Format: functional. The note with it: B16-F1, 72 h. The gist of the method:
as §1

Data set [6] has as its system B16/F1. The data set is described as follows: Inhibition of PKA in mouse B16-F1 cells assessed as effect on ERK2 mRNA expression at 3 uM after 72 hrs by RT-PCR analysis. It is filed as cell-based.
Data set [7] relates to B16-F1. The data set is described as follows: Inhibition of melanin synthesis in mouse B16-F1 cells at 30 uM after 30 mins by Fontana-Masson staining. Format: functional, cell-based. The note with it: in the assay text read “after 72 hrs” for “after 30 mins”. The gist of the method:
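B16F1 cells on slides treated with 30 μM, fixed in 4% paraformaldehyde for 30 min at room temperature. Melanin stained by Fontana−Masson (ammoniacal silver, gold chloride, sodium thiosulfate).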

For data set [8], the system named is B16/F1. As to the kind of experiment: Inhibition of PKA in mouse B16-F1 cells assessed as decrease of TRP-1 mRNA expression at 3 uM after 72 hrs by RT-PCR analysis relative to control. It is filed as cell-based. The gist of the method:
(§3)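 B16F1 cells treated 72 h at 3 μM. Total RNA extracted with Trizol; cDNA made from 2 μg RNA with M-MLV reverse transcriptase and oligo(dT). qPCR run 95 °C 3 min, then 50 cycles of 95 °C 10 s, 56 °C 15 s, 72 °C 20 s, with melting-curve check. Expression calculated relative to cyclophilin. Means ± SE of three independent experiments.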

The subject of data set [9] is B16/F1. As to the kind of experiment: Inhibition of PKA in mouse B16-F1 cells assessed as decrease of MITF mRNA expression at 3 uM after 72 hrs by RT-PCR analysis relative to control. Format: cell-based. The gist of the method: as §3
Data set [10] has as its target T2, Tyrosinase (Mus musculus) (UniProt P11344).
T2 sequence (whole entry): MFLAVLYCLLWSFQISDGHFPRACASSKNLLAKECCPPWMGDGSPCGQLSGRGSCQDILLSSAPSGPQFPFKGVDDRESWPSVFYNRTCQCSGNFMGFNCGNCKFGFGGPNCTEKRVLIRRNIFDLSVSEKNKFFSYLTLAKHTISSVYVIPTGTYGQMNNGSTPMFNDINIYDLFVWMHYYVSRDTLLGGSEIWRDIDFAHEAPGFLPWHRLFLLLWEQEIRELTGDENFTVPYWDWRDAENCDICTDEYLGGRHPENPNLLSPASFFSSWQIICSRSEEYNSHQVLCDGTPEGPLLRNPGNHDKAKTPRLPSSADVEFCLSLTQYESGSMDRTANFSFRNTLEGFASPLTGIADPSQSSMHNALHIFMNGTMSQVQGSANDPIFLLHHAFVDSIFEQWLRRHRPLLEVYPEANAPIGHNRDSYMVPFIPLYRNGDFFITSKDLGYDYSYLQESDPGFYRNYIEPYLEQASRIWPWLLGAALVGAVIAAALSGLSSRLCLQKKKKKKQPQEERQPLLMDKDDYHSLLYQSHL
As to the kind of experiment: Inhibition of tyrosinase in mouse B16-F1 cells using L-DOPA as substrate at 30 uM after 72 hrs. It is filed as cell-based. The gist of the method:
(§4)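 B16F1 cells treated 72 h with 3 or 30 μM. Cells lysed in 1% Triton X-100/PBS pH 6.8 and spun at 12000g, 4 °C. Supernatant mixed with 0.1% (w/v) L-DOPA; A475 followed over the first 2 h and normalized to total protein. Means ± SE of three independent experiments.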

Data set [11] deals with B16/F1. The data set is described as follows: Inhibition of PKA in mouse B16-F1 cells assessed as decrease of MITF mRNA expression at 3 uM after 72 hrs by RT-PCR analysis. Format: cell-based. The gist of the method: as §3
The target in data set [12] is T2, Tyrosinase (Mus musculus). The data set is described as follows: Inhibition of tyrosinase in mouse B16-F1 cells using L-DOPA as substrate at 3 uM after 72 hrs. Format: cell-based. The gist of the method: as §4
In data set [13] the test system is B16/F1. As to the kind of experiment: Inhibition of PKA in mouse B16-F1 cells assessed as decrease of TRP-1 mRNA expression at 3 uM after 72 hrs by RT-PCR analysis. Format: cell-based. The gist of the method:
as §3

The subject of data set [14] is B16/F1. As to the kind of experiment: Inhibition of PKA in mouse B16-F1 cells assessed as decrease of dopachrome tautomerase mRNA expression at 3 uM after 72 hrs by RT-PCR analysis. It is filed as cell-based. The gist of the method:
as §3

Data set [15] concerns B16/F1. The data set is described as follows: Inhibition of PKA in mouse B16-F1 cells assessed as decrease of MITF promoter- dependent paired-box 3 mRNA expression at 3 uM after 72 hrs […]. It is filed as cell-based. The gist of the method:
as §2

Data set [16] relates to B16/F1. The data set is described as follows: Inhibition of PKA in mouse B16-F1 cells assessed as decrease of dopachrome tautomerase mRNA expression at 3 uM after 72 hrs by RT-PCR analysis relative to control. It is filed as cell-based. The gist of the method:
as §3

Data set [17] concerns B16/F1. As to the kind of experiment: Inhibition of PKA in mouse B16-F1 cells assessed as decrease of phosphorylated CREB expression at 3 uM after 72 hrs by immunoblotting. It is filed as cell-based. The gist of the method: (§5)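 B16F1 cells treated 72 h at 3 μM. 40 μg total protein (Bradford) run on 10% SDS-PAGE and transferred to nitrocellulose. Blocked in TBS with 5% nonfat milk and 0.1% Tween 20. Probed with primary antibodies plus HRP secondaries and read by chemiluminescence. Band densities normalized to α-tubulin. Means ± SE of three independent experiments.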
(In western blotting, separated proteins are transferred to a membrane and probed.)

Data set [18] is described as follows: Cytotoxicity against mouse B16-F1 cells at 5 mM. It is filed as cell-based. The note with it: b16-f1, 5000 µM.
For data set [19], the system named is B16/F1. As to the kind of experiment: Inhibition of PKA in mouse B16-F1 cells assessed as effect on ERK2 phosphorylation at 3 uM after 72 hrs by immunoblotting. Format: cell-based.
The subject of data set [20] is B16/F1. The data set is described as follows: Inhibition of PKA in mouse B16-F1 cells assessed as decrease of MITF protein expression at 3 uM after 72 hrs by immunoblotting relative to control. Format: cell-based. The gist of the method:
as §5

The test system of data set [21] is B16/F1. The data set is described as follows: Inhibition of PKA in mouse B16-F1 cells assessed as decrease of TRP-1 protein expression at 3 uM after 72 hrs by immunoblotting relative to control. Format: cell-based. The gist of the method:
as §5

The subject of data set [22] is B16/F1. The data set is described as follows: Inhibition of PKA in mouse B16-F1 cells assessed as decrease of MC1R mRNA expression at 3 uM after 72 hrs by RT-PCR analysis. It is filed as cell-based.
Data set [23] deals with B16/F1. The data set is described as follows: Inhibition of PKA in mouse B16-F1 cells assessed as decrease of dopachrome tautomerase protein expression at 3 uM after 72 hrs by immunoblotting relative to control. It is filed as cell-based. The gist of the method: as §5
Data set [24] concerns B16/F1. The data set is described as follows: Inhibition of PKA in mouse B16-F1 cells assessed as decrease of intracellular cAMP level at 3 uM after 72 hrs by colorimetric competitive immunoassay. It is filed as cell-based. The gist of the method: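 Cellular cAMP in B16F1 cells after 72 h at 3 μM, measured by colorimetric competitive immunoassay kit. Means ± SE of three independent experiments.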
In general terms: Cyclic AMP is a second messenger, typically raised through Gs and lowered through Gi signalling.

Data set [25] deals with B16-F1. The data set is described as follows: Inhibition of melanin synthesis in mouse B16-F1 cells at 30 uM after 72 hrs by spectrophotometric analysis relative to control. Particulars: B16-F1, 72 h. It is filed as functional. The gist of the method:
as §1

For data set [26], the system named is B16/F1. As to the kind of experiment: Inhibition of PKA in mouse B16-F1 cells assessed as decrease of CREB mRNA expression at 3 uM after 72 hrs by […]. It is filed as cell-based. The gist of the method: as §2
In data set [27] the test system is B16/F1. The data set is described as follows: Inhibition of PKA in mouse B16-F1 cells assessed as decrease of MITF promoter- dependent sex-determining region Y-box 10 mRNA expression at 3 uM after 72 hrs by […]. Format: cell-based. The gist of the method: as §2

Take `OC[C@H]1O[C@@H](Oc2ccc(O)cc2)[C@H](O)[C@@H](O)[C@@H]1O` [ARBUTIN]: the Activity result in data set [1] is given as “Toxic”. The inhibition (usually the drop in the measured response relative to a control, in per cent) in data set [2] was “Active”.
In the case of `COc1cc(/C=C/C(=O)O[C@H]2CC[C@]34C[C@]35CC[C@]3(C)[C@@H]([C@H](C)CCC=C(C)C)CC[C@@]3(C)[C@@H]5CC[C@H]4C2(C)C)ccc1O` [GAMMA ORYZANOL], the inhibition entry was “Dose-dependent effect” in [3]; 40% in data set [4]; 69% in data set [8]; 59% in data set [9]; 26% in data set [10]; 90% in data set [11]. In addition, the inhibition worked out at 29% in [12]; 94% in [13]; 56% in data set [14]; 29% in data set [15]; 51% in data set [16]; 57% in [17]. In addition, the inhibition entry is “Dose-dependent effect” in data set [2]; 64% in data set [20]; 82% in data set [21]; 56% in data set [22]; 92% in data set [23]; 13% in data set [24]. Further, the inhibition in data set [26] amounted to 28%; in [27], 90%. In addition, the inhibition at 3 µM in data set [5] is 13%. Also, the inhibition entry in data set [6] and in data set [19] was “inactive” throughout. In addition, the inhibition result in data set [7] is “Active”. Moreover, the Activity entry in data set [18] was “Non-toxic”. The same compound came in with an inhibition at 30 µM in data set [25] of 28%.
